Assay outcomes: PubChem BioAssay, Broad Institute
In the library only some 2.1% were active in any assay of this set; here they are far more common.
CAL PDZ FP-1: untagged CAL PDZ binding inhibitors, primary screen, biochemical, fluorescence polarization, HTS. AID 602252, 2012. hit rate 0.92% among 300,000. purified CAL PDZ, TMR-peptide fluorescence polarization, 1 h. inhibition, % at 24.9 µM. Golgi-associated PDZ and coiled-coil motif-containing protein (Homo sapiens), Q9HD26;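 active means mean inhibition of at least 30% with at least half of replicates also reaching 30%; inconclusive means no clear call, values can overlap the other calls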;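 further: 0% = DMSO neutral control and 100% = excess unlabeled competitor peptide PRC23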
miR122 inh: miR-122 Renilla sensor signal increase in Huh7, primary screen, miR-122 inhibitor project, cell-based, single point, plate reader; Huh7 miR-122 Renilla luciferase sensor, 48 h; neutral wells = 0, positive control = 100; activation (reporter increase), % at 12.5 µM; hit rate 0.3% among 340,000;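 active means mean replicate activation score at least 90 and every replicate individually at or above 90; inconclusive means only one of the two criteria met; inactive means neither criterion met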;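 further: higher luciferase means less miR-122 activity so hits act as miR-122 inhibitors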
SR-BI DiI-HDL act: activators of SR-BI mediated DiI-HDL uptake, primary screen, ldlA[mSR-BI] CHO cells, DiI fluorescence | 3 h; 100 = double the neutral-control signal | hit rate 0.096% among 320,000 | AID 504775, 2011 | activation, % at 12.5 µM;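 active means mean replicate activation of at least 60% and every replicate at or above 60%; inconclusive means mean or all-replicate condition met, but not both; inactive means mean below 60% and not all replicates reaching 60%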;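 further: 0% = median plate neutral-control signal and 100% = twice that signal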
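Material – SR-BI-overexpressing, LDLR-lacking CHO cells · Medium – BSA-supplemented, HEPES-buffered Ham's F12, pH 7.4 · Doses – single concentration · Times – compound with DiI-HDL co-incubation, 3 h at 37 °C · Measured by – bottom-read fluorescence, 550/595 nm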
CAL PDZ FP-2: CAL PDZ peptide-binding inhibitors, primary screen, biochemical, fluorescence polarization, Cer-tagged CAL PDZ, HTS. Golgi-associated PDZ and coiled-coil motif-containing protein (Homo sapiens), Q9HD26. inhibition, % at 20 µM. purified CAL PDZ, TMR-peptide fluorescence polarization, 1 h. hit rate 0.02% among 330,000;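 active means highest replicate inhibition of at least 40%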;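 further: plate controls were DMSO neutral control wells for no effect and unlabeled competitor peptide control wells for full effect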
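Material: tagged CAL PDZ domain; buffer or medium: 25 mM sodium phosphate pH 7.4, 150 mM NaCl, TCEP, IgG, Thesit; compound dosing: single point, 20 µM; schedule: 1 h incubation at room temperature before polarization reading; measured by: FP readout, S and P plane fluorescence; read-out basis: percent inhibition from loss of millipolarization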
SR-BI DiI inh: inhibitors of SR-BI mediated HDL lipid uptake, primary screen, ldlA[mSR-BI] cells, fluorescence, single point. hit rate 0.96% among 320,000. Scavenger receptor class B member 1 (Mus musculus), Q61009. inhibition, % at 12.5 µM. ldlA[mSR-BI] CHO cells, DiI-HDL uptake fluorescence, 3 h. AID 488896, 2010;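 active means mean replicate inhibition of at least 70% and a set share of replicates each scoring 70 or more; inconclusive means meets just one of the two criteria; inactive means fails both criteria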;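 further: 0% = median of neutral control wells and 100% = median of positive control wells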
Target sequence (Q61009 whole entry, looked up): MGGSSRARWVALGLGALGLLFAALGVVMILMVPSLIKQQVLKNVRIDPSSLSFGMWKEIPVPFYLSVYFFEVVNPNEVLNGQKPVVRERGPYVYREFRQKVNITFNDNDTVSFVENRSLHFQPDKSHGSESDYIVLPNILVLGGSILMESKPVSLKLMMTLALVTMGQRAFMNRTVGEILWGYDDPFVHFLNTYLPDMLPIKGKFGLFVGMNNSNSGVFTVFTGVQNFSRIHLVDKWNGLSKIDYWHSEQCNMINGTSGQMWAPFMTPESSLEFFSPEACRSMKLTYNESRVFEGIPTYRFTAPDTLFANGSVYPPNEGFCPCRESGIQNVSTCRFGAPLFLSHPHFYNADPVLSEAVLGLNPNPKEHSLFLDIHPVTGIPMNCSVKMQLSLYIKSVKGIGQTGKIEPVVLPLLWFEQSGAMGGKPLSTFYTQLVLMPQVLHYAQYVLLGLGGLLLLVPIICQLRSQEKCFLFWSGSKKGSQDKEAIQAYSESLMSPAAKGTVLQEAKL
ARNT-TACC3 inh: disruptors of ARNT/TACC3 protein interaction, primary screen, biochemical, AlphaScreen, single concentration. inhibition, % at 9.99 µM. hit rate 0.66% among 390,000. AID 623870, 2012. AlphaScreen His-ARNT PAS-B/GST-TACC3 binding, luminescence; TACC3 fragment carries E629A point mutation. Transforming acidic coiled-coil-containing protein 3 (Homo sapiens), Q9Y6A5;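 active means mean inhibition of replicates at least 50% and at least half of replicates each reaching 50%; inconclusive means half or more replicates reach 50% but mean below 50%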;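 further: 0% = complete ARNT plus TACC3 wells and 100% = ARNT alone without TACC3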
Numbers without * were called inactive; ? = inconclusive; . = no result given; [ ] = remark or other dose.

SMILES	CAL PDZ FP-1	miR122 inh	SR-BI DiI-HDL act	CAL PDZ FP-2	SR-BI DiI inh	ARNT-TACC3 inh
Cc1ccc(C(=O)NC2CCCC2)cc1S(=O)(=O)N1CCCCC1	-1	.	.	-2	-8	-4
CS(=O)(=O)Nc1ccc2c(c1)[C@@H]1C[C@@H](CC(=O)NC3CCCCC3)O[C@H](CO)[C@@H]1O2	.	6[16.7 µM]	.	.	.	-6
COc1cccc(-c2ccc3c(c2)[C@@H]2[C@@H](CCN2S(=O)(=O)c2ccccc2OC)[C@H](CO)N3C)c1	.	-2[16.7 µM]	.	.	.	-10
Cc1nc2c3cc(Cl)ccc3n(CCN3CCOCC3)c2s1	47*	.	-52	0	52	-3
CCc1nnc(NC(=O)c2ccc(-c3ccc(C(C)=O)cc3)o2)s1	4	.	-26	1	26	13
O=C(COC(=O)c1ccccc1O)Nc1cccc(S(=O)(=O)NC2=NCCCCC2)c1	35*	8	-13	-2	13	1
CCOc1cc(NC(=O)c2ccccn2)c(OCC)cc1NC(=O)c1cccc(C)c1	5	-12	-71	0	71*	-7
O=c1c2ccccc2sc2ccc(NCCCN3CCOCC3)cc12	7	.	-11	2	11	2
C[C@]12C=CC(=O)C=C1CCC1C2CC[C@@]2(C)C1CCC21OCCO1 (stereo partly drawn)	102*	3	38	-1	-38	1
CCc1ccc(OCc2cccc(C(=O)N/N=C\c3cnn(C)c3C)c2)cc1	-3	-2	-92	1	92*	-4
CCC(=O)N1[C@H](CO)[C@H](c2ccc(-c3ccccc3)cc2)[C@@H]1CNC(=O)COC	.	14[16.7 µM]	.	.	.	-1
O=C(Oc1cccc(/C=N/Nc2nc(N3CCOCC3)nc(N3CCOCC3)n2)c1)c1ccco1	-4	-7	19	-2	-19	-18
Cc1cccc(N2CCN(C(=S)Nc3ccc4nc(N5CCN(C)CC5)cc(C)c4c3)CC2)c1C	-4	-6	-89	-1	89*	-2
Cc1ccc(S(=O)(=O)NCC[C@@H]2CC[C@H](NC(=O)c3cnccn3)[C@@H](CO)O2)cc1	.	2[16.7 µM]	.	.	.	-10
COCC(=O)Nc1ccc2c(c1)[C@H]1C[C@H](CC(=O)NCc3cc(F)ccc3F)O[C@H](CO)[C@H]1O2	.	1[16.7 µM]	.	.	.	-1
COc1cc(/C=N/NC(=O)c2cccc([N+](=O)[O-])c2)cc(OC)c1O	-4	.	-26	-2	26	3
Cc1ccc(S(=O)(=O)N(C)C[C@H]2Oc3c(NC(=O)C4CCCCC4)cccc3C(=O)N([C@@H](C)CO)C[C@@H]2C)cc1	.	31[16.7 µM]	.	.	.	22
COc1ccc(OC)c(Nc2cc(C)nc3nc(C)nn23)c1	.	107*	-8	-1	8	3
O=C(Nc1sc2c(c1-c1nc3ccccc3[nH]1)CCCC2)C1CCCC1	-2	4	-89	-2	89*	-14
Cc1cc(OCC(=O)N(Cc2ccco2)c2c(N)n(Cc3ccccc3)c(=O)[nH]c2=O)ccc1Cl	74*	.	-1	0	1	-1
CC(C)C#Cc1cnc2c(c1)C(=O)N([C@H](C)CO)C[C@@H](C)[C@H](CN(C)C(=O)Nc1cc(F)ccc1F)O2	.	-5[16.7 µM]	.	.	.	1
COC(=O)c1c(NC(=O)CS(=O)(=O)c2ccccc2)sc(C)c1C	45*	.	-43	-2	43	-3
Cc1cc(C(=O)COC(=O)C2=NNC(=O)CC2)c(C)n1-c1ccc(OC(F)F)cc1	-1	-6	-8	1	8	-2
O=C(N/N=C/c1cc([N+](=O)[O-])ccc1O)C1CC1	79*	-12	-25	18	25	54*
CN(C)c1ccc(/C=N/N(CCC(=O)NC(C)(C)C)C2=NS(=O)(=O)c3ccccc32)cc1	1	.	16	-2	-16	-3
SMILES	CAL PDZ FP-1	miR122 inh	SR-BI DiI-HDL act	CAL PDZ FP-2	SR-BI DiI inh	ARNT-TACC3 inh
CCCNC(=O)[C@@H]1[C@@H](CO)[C@@H]2Cn3c(ccc(-c4ccccc4)c3=O)[C@@H]2N1CC1CC1	.	-3[16.7 µM]	.	.	.	-4
Cc1nc(C)c(-c2nnc(-c3ccccc3Cl)o2)cc1C(=O)NN	1	.	.	-1	.	22
O=C(C1CCC1)N1CCc2cc(S(=O)(=O)NCc3ccco3)ccc21	.	177*	-22	-1	22	-2
O=C1NC(=Nc2ccc(Cl)cc2)/C(=C/c2ccco2)S1	-1	18	-82	-4	82*	0
CC(C)(C)C(=O)Nc1ccc(C(=O)N/N=C/c2ccccc2OC(=O)c2ccccc2)cc1	-1	5	-122	-5	122*	1
O=C(O)C1=C[C@@H](C2CCCC2)C[C@@H](OCCCCO)O1	.	.	.	.	.	61*
C[C@@H]1CN([C@@H](C)CO)C(=O)c2cccc(NS(C)(=O)=O)c2O[C@H]1CN(C)C	.	-3[16.7 µM]	.	.	.	1
CN1c2ccc(Br)cc2[C@H]2[C@H](CCN2S(=O)(=O)c2cccc(F)c2)[C@@H]1CO	.	19[16.7 µM]	.	.	.	-2
CCCc1cc(N2CCCC2)n2nc(C)c(-c3ccccc3)c2n1	-3	-4	-78	-1	78*	-5
O=C(NC(=S)Nn1cnnc1)c1ccccc1Br	53*	.	2	0	-2	-1
O=C(NN=Cc1ccccc1OC(F)F)c1cccc(S(=O)(=O)N2CCCC2)c1	.	1	-72	-2	72*	7
COc1cccc(-c2nc(NC(C)(C)C)c3ccccc3n2)c1O	-2	3	-84	-1	84*	-1
S=C(NCc1ccccc1)N1CCN(c2ccccc2)CC1	-5	.	78*	-1	-78	3
CNC[C@H]1OCCCC[C@@H](C)Oc2ccc(NC(=O)Nc3ccc(F)cc3)cc2C(=O)N([C@H](C)CO)C[C@@H]1C	.	4[16.7 µM]	.	.	.	.
Cn1c(=O)n(C)c2cc(NC(=O)c3ccccc3NS(C)(=O)=O)ccc21	80*	-8	22	-1	-22	-1
